Molecules are shown by their SMILES.

This is an account of results in ChEMBL document CHEMBL1141188, “Methyl substitution on the piperidine ring of N-[omega-(6-methoxynaphthalen-1-yl)alkyl] derivatives as a probe for selective binding and activity at the sigma(1) receptor” (J Med Chem, 2005).

The species named for one assay is Cavia porcellus. In words: Selectivity for guinea pig delta8-delta7 sterol isomerase (SI) site over guinea pig sigma 1 receptor.
Assay [1] has as its target Sigma non-opioid intracellular receptor 1 (Cavia porcellus) (UniProt Q60492). The experiment in a line: […] rat sigma 2 receptor over guinea pig sigma 1 receptor.
Assay [2] addresses T1, 3-beta-hydroxysteroid-Delta(8),Delta(7)-isomerase (Cavia porcellus, UniProt Q60490).
T1 sequence (Q60490 whole entry): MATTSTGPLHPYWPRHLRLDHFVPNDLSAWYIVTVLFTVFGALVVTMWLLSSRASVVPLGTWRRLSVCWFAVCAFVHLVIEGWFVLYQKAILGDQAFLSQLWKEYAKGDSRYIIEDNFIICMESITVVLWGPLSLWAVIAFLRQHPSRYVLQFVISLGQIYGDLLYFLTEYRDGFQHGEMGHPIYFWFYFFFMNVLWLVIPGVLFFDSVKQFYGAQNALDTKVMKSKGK
In words: Displacement of [3H](+/-)-emopamil from delta8-delta7 sterol isomerase (SI) site in guinea pig liver membranes. The format is cell membranes, Membrane. The essentials: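 Guinea pig liver membranes with (±)-[3H]emopamil; (±)-ifenprodil defined nonspecific binding. IC50 from six to nine concentrations, two or three duplicate experiments; Ki by nonlinear curve fitting.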

In assay [3] the target is Sigma non-opioid intracellular receptor 1 (Cavia porcellus, UniProt Q60492). In words: Displacement of [3H](+)-pentazocine from sigma 1 receptor in guinea pig brain membranes. Type of assay: cell membranes, Membrane.
Chain of Sigma non-opioid intracellular receptor 1 (Q60492 whole entry): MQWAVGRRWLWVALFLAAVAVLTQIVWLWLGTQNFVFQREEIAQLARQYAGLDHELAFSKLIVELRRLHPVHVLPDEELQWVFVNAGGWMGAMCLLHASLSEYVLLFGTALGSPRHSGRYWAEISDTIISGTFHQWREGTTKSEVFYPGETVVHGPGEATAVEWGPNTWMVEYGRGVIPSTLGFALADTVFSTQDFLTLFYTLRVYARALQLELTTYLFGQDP
The next assay deals with Sigma 2 receptor. In words: Displacement of [3H]DTG from sigma 2 receptor in rat liver membranes. Type of assay: cell membranes, Membrane.
The target in assay [4] is Sigma non-opioid intracellular receptor 1 (Rattus norvegicus) (UniProt Q9R0C9). The experiment in a line: Percentage inhibition of rat C6 glioma cell proliferation mediated by sigma 1 receptor at 50 uM.
Chain of Sigma non-opioid intracellular receptor 1 (Rattus norvegicus) (Q9R0C9 whole entry): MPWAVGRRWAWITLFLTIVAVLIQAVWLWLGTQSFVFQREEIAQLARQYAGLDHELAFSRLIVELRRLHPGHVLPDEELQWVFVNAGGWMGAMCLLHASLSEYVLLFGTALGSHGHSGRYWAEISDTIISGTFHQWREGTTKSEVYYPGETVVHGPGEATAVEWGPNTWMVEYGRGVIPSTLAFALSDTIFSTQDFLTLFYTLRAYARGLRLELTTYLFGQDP

Chain of Sigma non-opioid intracellular receptor 1 (Cavia porcellus) (Q60492 whole entry): as the sequence (Q60492 whole entry) above

Regarding `COc1ccc2c(CCCCN3CCCC(C)(C)C3)cccc2c1`, the Ratio Ki in the assay filed under Cavia porcellus was 5.3; in assay [1] it was 187. Moreover, the results for the Ki (in assay [2]; in assay [3]; on Sigma 2 receptor) were 1.89 nM, 0.36 nM and 67.4 nM, respectively.

Regarding `COc1ccc2c(c1)CCCC2CCCCN1CCC(C)CC1` (configuration not stated), the Ratio Ki in the assay listed under Cavia porcellus turned out to be 13; in assay [1] it was 86. Further, the Ki in assay [2] amounted to 5.55 nM; in assay [3], 0.42 nM; on Sigma 2 receptor it was 36.3 nM. The compound further yielded an inhibition in assay [4] of 53%.

With `Cc1ccccc1NC(=N)Nc1ccccc1C`, the inhibition in assay [4] amounted to 20%.

In the case of `COc1ccc2c(CCCCN3CCCC[C@@H]3C)cccc2c1`, the results for the Ratio Ki (in the assay filed under Cavia porcellus; in assay [1]) were 14 and 108, respectively. Besides, the values for the Ki (in assay [2]; in assay [3]; at Sigma 2 receptor) were 7.2 nM, 0.5 nM and 53.8 nM, respectively.

Regarding `COc1ccc2c(c1)CCCC2CCCN1CCCCC1(C)C` (configuration not stated), the results for the Ratio Ki (in the assay listed under Cavia porcellus; in assay [1]) were 0.1 and 0.6, respectively. The Ki in assay [2] turned out to be 16.4 nM; in assay [3], 178 nM; at Sigma 2 receptor it was 115 nM.

Consider `COc1ccc2c(c1)CCCC2CCCN1CCC(C)CC1` (configuration not stated), for which the Ratio Ki was 3 in the assay filed under Cavia porcellus and 18 in assay [1]. Also, the Ki in assay [2] is 5.34 nM; in assay [3], 1.78 nM; on Sigma 2 receptor it was 31.4 nM.

Consider `COc1ccc2c(c1)CCCC2CCCN1CCCCC1` (configuration not stated), for which the Ratio Ki turned out to be 15 in the assay listed under Cavia porcellus and 22 in assay [1]. Further, the Ki in assay [2] turned out to be 17.9 nM; in assay [3], 1.2 nM; at Sigma 2 receptor it was 26.2 nM.

Turning to `COc1ccc2c(CCCN3CCCC(C)(C)C3)cccc2c1`, the Ratio Ki in the assay listed under Cavia porcellus was determined as 25; in assay [1], 680. For the same compound, the Ki in assay [2] was 8.71 nM; in assay [3] it was 0.35 nM; on Sigma 2 receptor it was 238 nM.

As for `COc1ccc2c(CCCN3CCCC[C@@H]3C)cccc2c1`, the Ratio Ki was determined as 6.6 in the assay filed under Cavia porcellus and 15 in assay [1]. The values for the Ki (in assay [2]; in assay [3]; at Sigma 2 receptor) were 46.5 nM, 7.05 nM and 104 nM, respectively.

Compound `COc1ccc2c(c1)CCCC2CCCN1CCCC(C)(C)C1` (configuration not stated) showed an inhibition in assay [4] of 47%.

On to `COc1ccc2c(CCCN3CCCCC3(C)C)cccc2c1`, for which the Ratio Ki in the assay listed under Cavia porcellus was determined as 0.014; in assay [1] it was 0.09. Moreover, the Ki in assay [2] was 14.9 nM; in assay [3] it was 1060 nM; at Sigma 2 receptor, 94 nM.

For `CC(C(O)c1ccc(O)cc1)N1CCC(Cc2ccccc2)CC1` (racemic) [IFENPRODIL], the Ki in assay [2] turned out to be 4.7 nM.

As for `COc1ccc2c(c1)CCCC2CCCCN1CCCC(C)(C)C1` (configuration not stated), the inhibition in assay [4] is 31%.

`COc1ccc2c(CCCCN3CCC(C)(C)CC3)cccc2c1`: the Ratio Ki in the assay filed under Cavia porcellus came out at 0.8; in assay [1], 8. Moreover, the Ki was 1.82 nM in assay [2], 2.25 nM in assay [3] and 17.9 nM at Sigma 2 receptor.

`c1ccc(CCN2CCCCC2)cc1` returned an inhibition in assay [4] of 5%.

With `COc1ccc2c(CCCCN3CCC[C@H](C)C3)cccc2c1`, the values for the Ratio Ki (in the assay filed under Cavia porcellus; in assay [1]) were 4.3 and 50, respectively. Moreover, the Ki in assay [2] was found to be 2.81 nM; in assay [3], 0.66 nM; at Sigma 2 receptor, 32.7 nM.

For `COc1ccc2c(CCCCN3CCCC[C@H]3C)cccc2c1`, the Ratio Ki is 4.5 in the assay listed under Cavia porcellus and 34 in assay [1]. The Ki in assay [2] is 6.44 nM; in assay [3] it was 1.43 nM; on Sigma 2 receptor, 49.2 nM.

For the compound `COc1ccc2c(c1)CCCC2CCCCN1CCC(C)(C)CC1` (configuration not stated), the Ratio Ki in the assay filed under Cavia porcellus amounted to 14; in assay [1], 58. Besides, the Ki in assay [2] was 4.11 nM; in assay [3], 0.3 nM; on Sigma 2 receptor, 17.5 nM.

Take `COc1ccc2c(CCCN3CCC(C)CC3)cccc2c1`: the Ratio Ki came out at 13 in the assay listed under Cavia porcellus and 26 in assay [1]. Besides, the Ki in assay [2] was 19.5 nM; in assay [3] it was 1.5 nM; on Sigma 2 receptor, 38.9 nM.

As to `COc1ccc2c(c1)CCCC2CCCCN1CCCCC1(C)C` (configuration not stated), the Ratio Ki is 1.4 in the assay listed under Cavia porcellus and 4.8 in assay [1]. The values for the Ki (in assay [2]; in assay [3]; at Sigma 2 receptor) were 8.97 nM, 6.16 nM and 29.5 nM, respectively.

With `COc1ccc2c(CCCCN3CCC(C)CC3)cccc2c1`, the Ratio Ki in the assay listed under Cavia porcellus was found to be 268; in assay [1], 597. For the same compound, the Ki came to 8.04 nM in assay [2], 0.03 nM in assay [3] and 17.9 nM on Sigma 2 receptor.

Regarding `COc1ccc2c(c1)CCCC2CCCCN1CCCCC1` (configuration not stated), the Ratio Ki in the assay filed under Cavia porcellus was 3.5; in assay [1], 48. Further, the Ki in assay [2] worked out at 3.57 nM; in assay [3] it was 1.01 nM; at Sigma 2 receptor, 48.7 nM. For the same compound, in assay [4], the inhibition was 47%.

On to `COc1ccc2c(CCCCN3CCCCC3)cccc2c1`, for which the Ratio Ki worked out at 17 in the assay listed under Cavia porcellus and 132 in assay [1]. The figures for the Ki (in assay [2]; in assay [3]; at Sigma 2 receptor) were 19.5 nM, 1.14 nM and 151 nM, respectively.

Turning to `COc1ccc2c(CCCN3CCCC[C@H]3C)cccc2c1`, the Ratio Ki was determined as 6.1 in the assay listed under Cavia porcellus and 47 in assay [1]. Also, the Ki in assay [2] was 11.1 nM; in assay [3] it was 1.83 nM; on Sigma 2 receptor it was 86.2 nM.

For `COc1ccc2c(CCCN3CCC(C)(C)CC3)cccc2c1`, the Ratio Ki in the assay filed under Cavia porcellus was 6.1; in assay [1], 18. In addition, the Ki in assay [2] is 9.04 nM; in assay [3] it was 1.47 nM; on Sigma 2 receptor, 26.3 nM.

On to `COc1ccc2c(CCCN3CCC[C@H](C)C3)cccc2c1`, for which the Ratio Ki amounted to 1 in the assay filed under Cavia porcellus and 18 in assay [1]. The figures for the Ki (in assay [2]; in assay [3]; on Sigma 2 receptor) were 3.41 nM, 3.32 nM and 59.3 nM, respectively.

In turn, `CC(C)=CCN1CC[C@]2(C)c3cc(O)ccc3C[C@H]1[C@H]2C` [(+)-PENTAZOCINE] gave a Ki in assay [2] of over 10000 nM. This compound displayed an inhibition in assay [4] of 35%.

Take `COc1ccc2c(CCCN3CCCCC3)cccc2c1`: the Ratio Ki in the assay listed under Cavia porcellus was found to be 4.8; in assay [1] it was 22. Moreover, the Ki came to 37.6 nM in assay [2], 7.8 nM in assay [3] and 175 nM on Sigma 2 receptor.

For the compound `COc1ccc2c(CCCN3CCC[C@@H](C)C3)cccc2c1`, the values for the Ratio Ki (in the assay filed under Cavia porcellus; in assay [1]) were 14 and 45, respectively. Besides, the figures for the Ki (in assay [2]; in assay [3]; on Sigma 2 receptor) were 19.3 nM, 1.35 nM and 60.2 nM, respectively.

`O=C(Cc1ccc(Cl)c(Cl)c1)OCCN1CCCC1`: the inhibition in assay [4] was 25%.

For the compound `COc1ccc2c(CCCCN3CCCCC3(C)C)cccc2c1`, the Ratio Ki in the assay filed under Cavia porcellus is 0.5; in assay [1] it was 1.3. In addition, the Ki in assay [2] came out at 11.7 nM; in assay [3], 22.2 nM; on Sigma 2 receptor it was 28.6 nM.

For `COc1ccc2c(CCCCN3CCC[C@@H](C)C3)cccc2c1`, the Ratio Ki in the assay filed under Cavia porcellus was found to be 61; in assay [1], 266. The Ki in assay [2] stood at 14.6 nM; in assay [3], 0.24 nM; at Sigma 2 receptor, 64 nM.

Turning to `CCCN(CCC)CCc1ccc(OC)c(OCCc2ccccc2)c1`, the Ki in assay [2] turned out to be 14.6 nM; on Sigma 2 receptor, 212 nM.

On to `COc1ccc2c(c1)CCCC2CCCN1CCC(C)(C)CC1` (configuration not stated), for which the figures for the Ratio Ki (in the assay filed under Cavia porcellus; in assay [1]) were 3 and 27, respectively. For the same compound, the Ki in assay [2] was 5.39 nM; in assay [3], 1.18 nM; on Sigma 2 receptor, 31.4 nM.
